From ChEMBL document CHEMBL3259728, “Design, synthesis and biological evaluation of some novel substituted quinazolines as antitumor agents” (2014)

How the values were obtained:
Assay type in all cases: functional
[1] = test system: MCF7; experiment: Growth inhibition of human MCF7 cells assessed as cell growth at 10^-6 M after 48 hrs by SRB assay; settings: MCF7, 48 h, read-out: Activity
[2] = test system: NCI-H23; experiment: Growth inhibition of human NCI-H23 cells assessed as cell growth at 10^-4 M after 48 hrs by SRB assay; settings: NCI-H23, 48 h, read-out: Activity
[3] = test system: MDA-MB-435; experiment: Cytotoxicity against human MDA-MB-435 cells after 48 hrs by SRB assay; settings: MDA-MB-435, 48 h
Procedure, shortened: (§1)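 NCI 60-cell-line panel of human tumour lines from nine cancer types. Continuous 48 h exposure at five 10-fold dilutions from 10^-4 to 10^-8 M, with 5-FU as positive control. SRB protein stain read spectrophotometrically at time zero, untreated control and each concentration. GI50, TGI and LC50 were derived from the [(Ti−Tz)/(C−Tz)]×100 growth relations, and out-of-range values are given as > or < the tested limits.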

[4] = Growth inhibition of human SF539 cells assessed as cell growth at 10^-8 M after 48 hrs by SRB assay; settings: SF-539, 48 h, read-out: Activity
[5] = Growth inhibition of human SF295 cells assessed as cell growth at 10^-8 M after 48 hrs by SRB assay; settings: SF-295, 48 h, read-out: Activity
[6] = Growth inhibition of human OVCAR3 cells assessed as cell growth at 10^-6 M after 48 hrs by SRB assay; settings: OVCAR-3, 48 h, read-out: Activity
[7] = Growth inhibition of human UACC257 cells assessed as cell growth at 10^-4 M after 48 hrs by SRB assay; settings: UACC-257, 48 h, read-out: Activity
[8] = test system: RPMI-8226; experiment: Growth inhibition of human RPMI8226 cells assessed as cell growth at 10^-8 M after 48 hrs by SRB assay; settings: RPMI-8226, 48 h, read-out: Activity
[9] = test system: SW-620; experiment: Growth inhibition of human SW620 cells assessed as cell growth at 10^-7 M after 48 hrs by SRB assay; settings: SW-620, 48 h, read-out: Activity
[10] = Growth inhibition of human HOP92 cells assessed as cell growth at 10^-6 M after 48 hrs by SRB assay; settings: HOP-92, 48 h, read-out: Activity
[11] = test system: SNB-75; experiment: Cytotoxicity against human SNB75 cells after 48 hrs by SRB assay; settings: SNB-75, 48 h; procedure, shortened: as §1
[12] = test system: M14; experiment: Growth inhibition of human M14 cells assessed as cell growth at 10^-8 M after 48 hrs by SRB assay; settings: M14, 48 h, read-out: Activity
[13] = test system: SNB-19; experiment: Growth inhibition of human SNB19 cells assessed as cell growth at 10^-4 M after 48 hrs by SRB assay; settings: SNB-19, 48 h, read-out: Activity
[14] = test system: IGROV-1; experiment: Growth inhibition of human IGROV1 cells assessed as cell growth at 10^-5 M after 48 hrs by SRB assay; settings: IGROV-1, 48 h, read-out: Activity
[15] = test system: Malme-3M; experiment: Cytotoxicity against human MALME-3M cells after 48 hrs by SRB assay; procedure, shortened: as §1
[16] = Growth inhibition of human OVCAR5 cells assessed as cell growth at 10^-4 M after 48 hrs by SRB assay; settings: OVCAR-5, 48 h, read-out: Activity
[17] = test system: NCI-H23; experiment: Growth inhibition of human NCI-H23 cells assessed as cell growth at 10^-5 M after 48 hrs by SRB assay; settings: NCI-H23, 48 h, read-out: Activity
[18] = Cytotoxicity against human UACC62 cells after 48 hrs by SRB assay; settings: UACC-62, 48 h
Procedure, shortened: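 NCI 60-cell-line panel, 48 h continuous exposure to five 10-fold dilutions from 10^-4 to 10^-8 M. SRB protein staining was read spectrophotometrically, with time-zero, untreated-control and treated absorbances. GI50, TGI and LC50 were derived from the percentage-growth formulas. Values outside the tested range are expressed as more or less than the maximum or minimum concentration.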

[19] = test system: SR; experiment: Growth inhibition of human SR cells assessed as cell growth at 10^-4 M after 48 hrs by SRB assay; settings: read-out: Activity
[20] = test system: NCI-H322M; experiment: Cytotoxicity against human NCI-H322M cells after 48 hrs by SRB assay; procedure, shortened: as §1
[21] = test system: CAKI-1; experiment: Growth inhibition of human CAKI-1 cells assessed as cell growth at 10^-6 M after 48 hrs by SRB assay; settings: CAKI-1, 48 h, read-out: Activity
Procedure, shortened: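 Five-dose NCI panel protocol. Each dose (10^-4 to 10^-8 M, 10-fold steps) was given as 48 h continuous exposure, and protein was measured by SRB staining. Percentage growth at each level is [(Ti−Tz)/(C−Tz)]×100, where Tz is time-zero absorbance and C is untreated control.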

[22] = read-out: LC50 (the source's name)
[23] = read-out: pLC50 (the source's name) (converted)

Cc1ccc(-c2nc3ccc(Cl)cc3c(=O)n2/N=C/c2ccccc2)cc1
growth at 1 µM [1]: 86% | growth at 100 µM [2]: 51% | GI50 ([3]; read-out: GI50): > 100 µM | CC50 [3, 22]: > 100 µM | TGI ([3]; read-out: TGI): > 100 µM | GI50 ([3]; read-out: pGI50 (converted)): > 100 µM | CC50 [3, 23]: > 100 µM | TGI ([3]; read-out: pTGI): > 100 µM | growth at 0.01 µM [4]: 90% | growth at 0.01 µM [5]: 91% | growth at 1 µM [6]: 94% | growth at 100 µM [7]: 60% | growth at 0.01 µM [8]: 95% | growth at 0.1 µM [9]: 93% | growth at 1 µM [10]: 85% | GI50 ([11]; read-out: GI50): 1.39 µM | CC50 [11, 22]: > 100 µM | TGI ([11]; read-out: TGI): 4.74 µM | GI50 ([11]; read-out: pGI50 (converted)): 1.38 µM | CC50 [11, 23]: > 100 µM | TGI ([11]; read-out: pTGI (converted)): 4.79 µM | growth at 0.01 µM [12]: 95% | growth at 100 µM [13]: 10% | growth at 10 µM [14]: 34% | GI50 ([15]; read-out: GI50): 5.97 µM | CC50 [15, 22]: > 100 µM | TGI ([15]; read-out: TGI): > 100 µM | GI50 ([15]; read-out: pGI50 (converted)): 6.03 µM | CC50 [15, 23]: > 100 µM | TGI ([15]; read-out: pTGI): > 100 µM | growth at 100 µM [16]: 61% | growth at 10 µM [17]: 65% | GI50 ([18]; read-out: GI50): 25.8 µM | CC50 [18, 22]: > 100 µM | TGI ([18]; read-out: TGI): > 100 µM | GI50 ([18]; read-out: pGI50 (converted)): 25.7 µM | CC50 [18, 23]: > 100 µM | TGI ([18]; read-out: pTGI): > 100 µM | growth at 100 µM [19]: 62% | GI50 ([20]; read-out: GI50): 17.4 µM | LC50 ([20]; read-out: LC50): > 100 µM | TGI ([20]; read-out: TGI): > 100 µM | GI50 ([20]; read-out: pGI50 (converted)): 17.4 µM | LC50 ([20]; read-out: pLC50 (converted)): > 100 µM | TGI ([20]; read-out: pTGI): > 100 µM | growth at 1 µM [21]: 77%
